This is a sample that favours compounds with a hit; in the whole collection about 3.7% have one here.
HCV NS3 hel inh = HCV NS3 helicase inhibition; NS3 helicase DNA unwinding, Cy5 molecular beacon fluorescence; actives 0.56% (n = 290,000); AID 1800; inhibition, % at 10.9 µM;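 active = inhibition above the mean of all tested compounds plus 3 SD, set per campaign, cut at about 35% in these data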;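 also: 0% = DMSO wells and 100% = thioflavine S control wells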
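Assay system – hepatitis C virus NS3 helicase domain fragment enzyme · Buffer or medium – MOPS pH 6.5, MgCl2, DTT, Tween20, BSA · Reagent – Cy5/quencher beacon DNA duplex and ATP to start · Compound – single 10.9 µM dose · Timing – 1 h at 25 °C · Technique – Cy5 beacon fluorescence read at start and 1 h · Measure – % inhibition of unwinding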
core dimer inh = HCV core protein dimerization inhibition; inhibition, % at 5 µM; TR-FRET GST/Flag-core106 dimerization, 1536-well; actives 0.33% (n = 300,000);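 active = inhibition above the mean of all tested compounds plus 3 SD, set per screening campaign, cut at about 45% in these data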
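System – GST-tagged and Flag-tagged HCV core protein residues 1-106 · Repeats – one well for each compound · Technique – TR-FRET 671 and 617 nm emission · Doses – one concentration, 5 µM, in 0.5% DMSO · Times – 4 h, 22.5 °C incubation · Also added – Eu donor and XL665 acceptor anti-tag antibodies · Measure – percent inhibition of core106 dimerization signal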
TAAR1 agonist = agonists of human TAAR1; AID 624467; actives 0.99% (n = 360,000); activation, % at 3 µM; CHO RD-HGA16 TAAR1, Fluo-8 calcium fluorescence; vehicle wells 0%, saturating PEA agonist 100%; Q96RJ0;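 active = activation above the mean activation of all test compounds in the run plus 3 SD, cut at about 38% in these data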
Target sequence (Q96RJ0 whole entry, looked up): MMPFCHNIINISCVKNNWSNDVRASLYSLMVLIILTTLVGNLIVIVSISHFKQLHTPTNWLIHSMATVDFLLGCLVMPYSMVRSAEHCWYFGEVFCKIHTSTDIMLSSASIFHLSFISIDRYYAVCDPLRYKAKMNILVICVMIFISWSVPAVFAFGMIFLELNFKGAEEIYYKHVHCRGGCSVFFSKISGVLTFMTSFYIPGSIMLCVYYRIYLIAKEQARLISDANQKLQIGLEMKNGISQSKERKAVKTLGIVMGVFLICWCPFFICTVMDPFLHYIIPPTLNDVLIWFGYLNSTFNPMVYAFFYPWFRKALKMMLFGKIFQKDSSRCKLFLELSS
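System: CHO-derived RD-HGA16 cells with stable Gα16 and human TAAR1 / Times: 17-24 h plating, Fluo-8 75 min 37 °C, 30 min RT / Technique: calcium-sensitive Fluo-8 signal, excitation 470-495, emission 515-575 nm / Measure: % activation relative to PEA EC100 response / Benchmarks: DMSO and PEA EC100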
TAAR1 antag = human TAAR1 antagonism; Q96RJ0; CHO RD-HGA16 TAAR1, Fluo-8 calcium fluorescence, antagonist; inhibition, % at 3 µM; actives 1.5% (n = 360,000);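 active = inhibition above a per-plate cutoff, the mean inhibition of test compounds on that plate plus 3 SD, cut at about 49% in these data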;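 also: 0% = DMSO plus EC80 beta-PEA response and 100% = DMSO alone without agonist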
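System: CHO RD-HGA16 cells bearing hTAAR1. Reagent: EC80 β-phenethylamine stimulus. Schedule: seeding 17-24 h prior, 75-min 37 °C, 30-min RT dye loading. Signal: Fluo-8 intracellular calcium dye fluorescence, real-time kinetic reads. Read-out: % inhibition from peak post-agonist over basal fluorescence ratio. Benchmarks: vehicle wells and EC80 agonist wells. Replicates: n of 1.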
rCAG RNA binder = r(CAG) repeat RNA binding. TO-PRO-1 dye displacement fluorescence. inhibition, % at 3 µM. actives 1.3% (n = 370,000);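 active = inhibition above the plate cutoff, the mean of all test compounds on that plate plus 3 SD, cut at about 35% in these data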;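 also: 0% = DMSO alone and 100% = 100 µM mitoxantrone as full dye displacement; higher means more dye released from RNA so lower well fluorescence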
TAAR1 ag confirm = human TAAR1 agonism, confirmed. activation, % at 3 µM. actives 82% (n = 2,400). CHO RD-HGA16 TAAR1, Fluo-8 calcium fluorescence; scaled: DMSO 0%, maximal phenethylamine 100%. AID 651783. shares compounds with TAAR1 agonist;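 active = activation above a cutoff set at the run's mean compound activation plus 3 SD, cut at about 39% in these data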
Ga16 ag counter = nonselective agonism, TAAR1 counter-screen; shares compounds with TAAR1 agonist; AID 651787; actives 50% (n = 2,400); activation, % at 3 µM; CHO-Ga16 parental, Fluo-8 calcium fluorescence; normalized to maximal ATP response, DMSO zero;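 active = activation above the run cutoff, the mean activation over all tested wells plus 3 SD, cut at about 12% in these data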;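 also: 0% = DMSO wells and 100% = maximal ATP response on the peak over basal ratio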
TAAR1 desensitize = counter-screen for human TAAR1 agonists: agonists that desensitize TAAR1; actives 46% (n = 2,400); inhibition, % at 3 µM; shares compounds with TAAR1 agonist; CHO RD-HGA16 hTAAR1, Fluo-8 calcium, beta-PEA response inhibition;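 active = inhibition above the run cutoff, the mean inhibition of all test compounds plus 3 SD, cut at about 49% in these data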;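 also: beta-PEA stimulus applied at its EC80; loss of beta-PEA calcium signal after compound pretreatment read as receptor desensitization; 0% = DMSO with beta-PEA at EC80 and 100% = DMSO alone without agonist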
Ga16 antag count = counter-screen for TAAR1 agonists: nonselective Ga16 antagonists; shares compounds with TAAR1 agonist; CHO-Ga16 ATP-induced calcium, Fluo-8 fluorescence; inhibition, % at 3 µM; actives 39% (n = 2,400); AID 651952;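 active = inhibition above the plate's mean compound inhibition plus 3 SD, computed per plate, cut at about 22% in these data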;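 also: 0% = EC80 ATP with DMSO and 100% = DMSO wells without ATP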
Starred values were filed as active, the others as inactive; · = no result shown.

SMILES	HCV NS3 hel inh	core dimer inh	TAAR1 agonist	TAAR1 antag	rCAG RNA binder	TAAR1 ag confirm	Ga16 ag counter	TAAR1 desensitize	Ga16 antag count
COC(=O)[C@]12C[C@H](CC(=O)NCc3ccc(OC)c(OC)c3)C(=O)N(Cc3ccc4c(c3)OCO4)C1=C[C@H](C(C)(C)C)O[C@@H]2C	·	·	1.1	-27.9	1.7	·	·	·	·
CCOc1ccccc1Nc1nnc(SCc2nnc(-c3cc(OC)c(OC)c(OC)c3)o2)s1	-6.3	3.4	12.6	40.4	-2.0	·	·	·	·
c1ccc(CCNc2ncnc3nc[nH]c23)cc1	7.5	-0.4	71.0*	33.1	-0.4	89.2*	9.3	82.4*	17.9
Cc1cccc(N2CCN(C(=O)c3ccc(N4CCCC4=O)cc3)CC2C)c1 (configuration not stated)	-8.5	-2.1	10.1	7.0	-8.2	·	·	·	·
Cc1ccc(S(=O)(=O)n2nc(OC(=O)c3ccccc3C)cc2N)cc1	-10.3	11.3	47.7*	13.5	4.8	53.3*	32.5*	14.1	22.7*
Nc1[nH]c(C(=O)c2ccccc2)c(-c2ccc3c(c2)OCO3)c1C(=O)NCCc1c[nH]c2ccccc12	·	·	6.0	15.5	13.9	·	·	·	·
O=C(O)CCCNC(=O)/C(=C\C=C\c1ccccc1)NC(=O)c1ccccc1Cl	7.4	2.4	1.1	-1.5	7.0	·	·	·	·
N#C/C(=C\c1coc2ccc(O)cc2c1=O)C(=O)Nc1nc2ccccc2s1	19.1	21.4	480.0*	104.4*	-69.7	315.5*	295.2*	101.5*	94.7*
COc1cc(C=NCC2OCCc3ccccc32)cc(OC)c1 (configuration not stated)	-12.2	-1.0	·	·	-1.6	·	-0.3	·	9.3
COc1cc(OC)c(C(=O)C=Cc2ccc(OC)c(OC)c2)c(OC)c1	·	·	-0.3	6.1	4.2	·	·	·	·
COc1ccc(OC)c(S(=O)(=O)NCC(c2ccco2)N2CCc3ccccc3C2)c1 (configuration not stated)	·	3.8	15.5	-2.4	-5.2	·	·	·	·
Cc1ccc(CNc2nc(NCC3CC3)nc3ccsc23)c(C)c1	·	·	17.1	19.1	1.9	·	·	·	·
N#C/C(=C/c1ccc(N2CCCCC2)o1)C(=O)Nc1ccc2ccccc2c1	14.0	·	268.2*	107.1*	-21.7	199.2*	223.2*	93.4*	94.7*
CC1(c2ccc(OC(F)F)cc2)NC(=O)N(CC(=O)Nc2cccc(F)c2)C1=O (configuration not stated)	-13.2	6.9	137.7*	97.6*	13.9	119.9*	84.2*	97.1*	71.8*
CC(C)[C@H](NS(=O)(=O)c1ccc2c(c1)OCCO2)C(=O)OCC(=O)Nc1ccccc1Cl	-8.5	-7.5	8.4	17.1	-4.0	·	·	·	·
CC(=O)c1cccc(NC(=O)N2CCc3ccccc3C2)c1	3.1	11.3	56.5*	19.5	-3.5	62.0*	4.6	24.3	17.6
Cc1c(C2Nc3ccccc3C2C)[nH]c2ccccc12 (configuration not stated)	·	·	1.9	-13.9	6.2	·	·	·	·
O=S(=O)(c1ccc(NC(=S)NCCc2ccccc2)cc1)N1CCOCC1	1.5	-5.0	74.2*	14.6	7.1	85.7*	13.0*	65.3*	26.4*
CCn1ncc(C2=NOC(C(=O)NCC(C)C)C2)c1C (configuration not stated)	-5.5	-4.8	4.9	-10.9	-2.8	·	·	·	·
CC(C)[C@H]1Cn2nncc2Cn2c3ccccc3c(=O)n21	·	·	·	·	7.2	·	·	·	·
COc1ccc(NC(=S)N2CCc3ccccc3C2)cc1OC	-5.3	-3.6	·	·	-2.5	·	7.0	·	4.0
CCCCOc1ccc(CSCCN)cc1Cl	-74.1	-1.6	76.8*	-0.7	11.4	64.0*	9.7	30.9	11.3
